Screens deposited in PubChem by several laboratories.
Tn6 DDE FP: disrupts Tn6 cyclic peptide binding to fibrin D-Dimer-E complex; AID 720509; Fibrin DD(E) TRITC-Tn6 fluorescence polarization displacement; P02675; 370,000 compounds, 0.21% hits; inhibition, % at 8.3 µM;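 active = inhibition above a per-campaign cutoff: mean of compounds within control limits plus 3 SD, cut at about 15% in these data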
Target sequence (P02675 whole entry, looked up): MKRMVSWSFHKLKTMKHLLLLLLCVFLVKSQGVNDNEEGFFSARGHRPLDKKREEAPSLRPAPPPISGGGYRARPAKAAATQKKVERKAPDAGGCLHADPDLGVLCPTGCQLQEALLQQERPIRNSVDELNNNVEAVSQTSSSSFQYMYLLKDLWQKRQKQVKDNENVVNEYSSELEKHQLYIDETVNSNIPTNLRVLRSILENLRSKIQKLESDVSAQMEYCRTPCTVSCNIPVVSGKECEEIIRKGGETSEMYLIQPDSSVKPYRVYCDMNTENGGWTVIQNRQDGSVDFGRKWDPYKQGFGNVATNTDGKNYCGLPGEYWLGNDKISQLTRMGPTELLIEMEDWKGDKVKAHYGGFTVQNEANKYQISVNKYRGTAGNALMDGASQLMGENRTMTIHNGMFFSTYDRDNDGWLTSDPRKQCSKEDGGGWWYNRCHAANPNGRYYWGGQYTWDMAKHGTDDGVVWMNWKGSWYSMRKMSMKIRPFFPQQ
CRFR2-BP antag: CRF-BP/CRF-R2 complex antagonism; HEK293 CRF-R2/CRF-BP, CRF-induced calcium fluorescence; inhibition, % at 11.8 µM; 350,000 compounds, 0.59% hits; AID 588475;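 active = inhibition of the ligand-induced calcium signal above about 50% at the single tested concentration, limit read from the data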
CRFBP-R2 agonist: agonists of human CRF-binding protein/CRF-R2 receptor complex; HEK293 CRF-R2/CRF-BP, calcium dye fluorescence (FLIPR); percent of saturating CRF peptide response; 350,000 compounds, 0.46% hits; activation, % at 13.2 µM;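 active = activation of at least 50%, plus an integration ratio under a set limit after plate pattern correction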
DDE Tn7 FP inh: disrupts Tn7 cyclic peptide binding to fibrin D-Dimer-E complex; FP displacement of FITC-Tn7 peptide from fibrin DD(E); 0% = median of compound wells per plate; inhibition, % at 8.3 µM; 370,000 compounds, 0.13% hits; AID 720508;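 active = inhibition above the mean of compounds falling within the control limits plus 3 SD of them, cut at about 14% in these data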
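system = human fibrin DD(E) protein | quantity = DD(E) 2 µM final | medium = Tris/NaCl/CaCl2 buffer, pH 7.8 | also added = labelled Tn7 tracer, 0.1 µM | compound dosing = single point at 8.3 µM | timing = compound with protein 10 min, then 3 h after probe, room temperature | signal = FP measurement | benchmarks = Aha-Tn7 high control | repeats = one replicate per compound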
DDE Tn7 confirm: DD(E)-Tn7 binding inhibition, FP confirmation | shares compounds with DDE Tn7 FP inh | FP displacement of TRITC-Tn7 peptide from DD(E); 0% set at plate's compound-well median | inhibition, % at 8.3 µM | 460 compounds, 5% hits;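 active = inhibition above the campaign cutoff, the mean of compounds within control limits plus 3 SD, cut at about 14% in these data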;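 also: displacers lower polarization since freed probe rises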
DDE Tn7 FP ctr: counter-screen for inhibitors of Tn7 peptide binding to fibrin DD(E); shares compounds with DDE Tn7 FP inh; TRITC-Tn7 probe displacement, fluorescence polarization; inhibition, % at 8.3 µM; 460 compounds, 3% hits; AID 720633;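 active = inhibition above the cutoff, the mean of compounds lying between the control bounds plus 3 SD of those compounds, cut at about 17% in these data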
A number is an active result; i = inactive; nt = no result given. Rows were chosen to be rich in hits. Some 1.2% of all compounds tested hit in one or more screens of this group.

SMILES	Tn6 DDE FP	CRFR2-BP antag	CRFBP-R2 agonist	DDE Tn7 FP inh	DDE Tn7 confirm	DDE Tn7 FP ctr
Cc1ccc(NC(=O)c2cc(Cl)ccc2[N+](=O)[O-])cc1C	i	i	i	i	nt	nt
Cn1c(=O)c2[nH]c(-c3ccccc3)c(O)c2n(C)c1=O	i	i	70	17	i	i
CCOC(=O)c1sc2nc3n(c(=O)c2c1C)CCC3	i	i	i	15	i	i
O=C(CSc1nnc(-c2ccccc2)n1-c1ccc(Cl)cc1)Nc1ccccc1-c1ccccc1	i	nt	nt	i	nt	nt
CCCCn1c(=O)c2c(nc3n2CCCN3Cc2ccccc2)n(C)c1=O	i	i	i	i	nt	nt
CC(=O)n1c2ccccc2c2ccccc21	i	i	i	14	i	i
O=S1(=O)c2ccc(N3CCC[C@@H]3CO)cc2O[C@H]2CCN1C2	i	nt	nt	i	nt	nt
Cc1ccc(OCC(=O)NC(=S)Nc2ccccn2)c(Br)c1	i	i	i	i	nt	nt
CCCSc1cc(NCCOC(=O)CCC)c([N+](=O)[O-])c2nonc12	i	i	i	i	nt	nt
O=C1c2cccc3c(O)ccc(c23)C(=O)N1Cc1ccco1	i	i	252	56	i	i
O=C(CP(=O)(c1ccccc1)c1ccccc1)Nn1cnnc1	i	i	i	17	i	i
COc1ccc(CC(=O)NC(=S)Nc2cccc(CO)c2)cc1	i	i	i	i	nt	nt
O=C(Nc1nc(Cc2ccccc2)c(-c2ccccc2)n1Cc1ccccc1)c1ccccc1	i	nt	nt	i	nt	nt
COc1ccc(NC(=O)c2nc(S(=O)(=O)Cc3cccc(C)c3)ncc2Cl)c(OC)c1	i	i	i	i	nt	nt
CCC1=Nc2cc(C(=O)O)ccc2Sc2ccc(Cl)cc21	i	i	i	15	i	i
CCCCCC[C@@H](CC)CN(C(=O)Oc1ccccc1)c1ccccc1	i	nt	nt	15	i	i
O=C(NNC(=O)c1cc(-c2ccccc2)nc2ccccc12)c1csc(N2CCOCC2)n1	i	i	i	15	i	i
COC(=O)[C@]12C[C@H](CC(=O)N3CCCC3)C(=O)N(CCC3=CCCCC3)C1=C[C@H](C(C)C)O[C@@H]2C1CC1	i	nt	nt	i	nt	nt
CCn1c2ccc(Cl)cc2c2nc3ccccc3nc21	i	i	i	i	nt	nt
CC1(c2ccccc2)NC(=O)N(CC(=O)Nc2ccc(N3CCOCC3)cc2N2CCOCC2)C1=O (stereo not drawn)	i	i	i	14	i	i
C[C@H]1CN[C@@H](CCO)/C1=C\c1ccccc1	i	i	i	14	i	i
Cc1cccc(NC(=O)c2cc(Cl)ccc2[N+](=O)[O-])c1	i	i	i	14	i	i
O=C(c1ccccc1)c1ccc(O)cc1O	i	i	61	34	i	i
Cc1[nH]c2c(ccc3cccnc32)c1C	i	i	i	i	nt	nt
CC1(C(=O)NCCC#N)CCN1C(=O)CC(c1ccccc1)c1ccccc1 (stereo not drawn)	i	nt	nt	i	nt	nt
SMILES	Tn6 DDE FP	CRFR2-BP antag	CRFBP-R2 agonist	DDE Tn7 FP inh	DDE Tn7 confirm	DDE Tn7 FP ctr
CC(C)(C)c1ccc(NC(=O)CSc2n[nH]c(=O)n2C2CC2)cc1	i	i	i	i	nt	nt
O=C(CSc1nc(-c2ccccc2)cc(=O)[nH]1)Nc1ccc(F)c(F)c1	i	i	i	14	i	i
COc1ccc2c(c1)CN1C(=O)N(Cc3ccc(F)cc3)S(=O)(=O)CC21 (stereo not drawn)	i	nt	nt	i	nt	nt
Cc1ccc(CN2CCC2(C)C(=O)NC(C)C)cc1 (stereo not drawn)	i	nt	nt	i	nt	nt
C=CCN1C(=O)C(Cc2ccccc2)S/C1=N/N=C/c1cccs1 (stereo not drawn)	i	i	i	14	i	i
COc1ccc(S(=O)(=O)N2CCOCC2)cc1NC(=O)c1ccc(OC(F)F)cc1	i	i	i	15	i	i
Cc1cc(C(=O)NNc2c(Cl)cccc2Cl)no1	i	i	i	14	i	i
Cc1ccc(CC(=O)Nc2ccc(F)c([N+](=O)[O-])c2)cc1	i	i	i	14.7	i	i
CCOC(=O)Nc1ccc(OC(=O)Oc2ccc(NC(=O)OCC)cc2)cc1	i	i	i	i	nt	nt
COc1ccc(S(=O)(=O)N2CCC(C(=O)N3CCCC3)CC2)cc1Cl	i	i	i	15	i	i
CC1(C(=O)NS(=O)(=O)C2CC2)CCCN(C(=O)c2ccc3c(c2)OCO3)C1 (stereo not drawn)	i	nt	nt	i	nt	nt
C[C@H](CO)N1C[C@H](C)[C@@H](CN(C)S(=O)(=O)c2ccc(Oc3ccccc3)nc2)OCc2cn(nn2)CCCC1=O	i	i	i	i	nt	nt
O=C(c1cccc(F)c1)N1CCCC(c2nc(-c3cccs3)no2)C1 (stereo not drawn)	i	nt	nt	15	i	i
O=C(OCCN1C(=O)c2cccc3c(N4CCOCC4)ccc(c23)C1=O)c1ccccc1Cl	i	i	170	33	i	i
C[C@H](O)[C@@H]1CN2CCc3c([nH]c4c(-c5ccc6c(c5)OCO6)cccc34)[C@@H]2C[C@@H]1N(C)C(=O)c1ccccc1F	i	nt	nt	i	nt	nt
CN1CCC(NC(=O)CCc2ccccc2)CC1	i	i	i	14	i	i
N#Cc1ccc(S(=O)(=O)NCCc2ccncc2)cc1	i	i	i	i	nt	nt
CCC(=O)NC(=S)Nc1ccccc1OC	i	i	i	i	nt	nt
COc1ccc([C@H]2N[C@]3(CCCN(Cc4ccc(C(F)(F)F)cc4)C3=O)[C@H]3C(=O)N(Cc4ccccc4)C(=O)[C@@H]23)cc1	i	i	i	16.6	i	i
O=C(c1cccc(NC2=NC3CS(=O)(=O)CC3S2)c1)N1CCN(c2cccc(Cl)c2)CC1 (stereo not drawn)	i	i	i	17	i	i
O=C(C1CCN(S(=O)(=O)c2cccc([N+](=O)[O-])c2)CC1)N1CCOCC1	i	i	i	14	i	i
CN(CCOC(=O)c1cccs1)C1CN(Cc2cn(Cc3ccccc3Cl)nn2)S(=O)(=O)C1 (stereo not drawn)	i	nt	nt	i	nt	nt
COc1ccc([C@@H]2[C@@H]3C(=O)N(C(C)(C)C)C(=O)[C@@H]3[C@]3(Cc4ccc(Cl)cc4)C(=O)N(c4cccc(F)c4)C(=O)N23)cc1	i	i	i	i	nt	nt
Cc1ccc(C(NC(=O)N2CCCCC2)=C(Cl)Cl)cc1F	i	i	i	15.3	i	i
COc1ccc(CNc2cc(C)ccc2C)c(OC)c1OC	i	i	i	i	nt	nt
SMILES	Tn6 DDE FP	CRFR2-BP antag	CRFBP-R2 agonist	DDE Tn7 FP inh	DDE Tn7 confirm	DDE Tn7 FP ctr
CCN(CC)S(=O)(=O)c1cccc(C(=O)N/N=C2\CCCC(=O)C2)c1	i	i	i	25.3	i	i
Cc1ccc(CN2CCCC2(C)C(=O)NC(C)C)cc1 (stereo not drawn)	i	nt	nt	13.9	i	i
COc1cccc(NC(=O)C(c2ccccc2)N2CCN(CC(=O)N3CCOCC3)CC2)c1 (stereo not drawn)	i	i	i	15	i	i
CCOC(=O)C1=Nc2cccc3c(O)ccc1c23	i	nt	nt	46	21	i
COc1ccc(S(=O)(=O)N2CCOCC2)cc1NC(=O)CCOc1ccc(C(C)(C)C)cc1	i	i	i	15	i	i
Cc1ccc(-n2c(SCC(=O)NN=Cc3c[nH]c4ccccc34)nnc2-c2ccccc2)cc1	i	nt	nt	i	nt	nt
COc1cc(C=Nn2c(-c3ccc(F)cc3)n[nH]c2=S)ccc1OCc1ccccc1	i	nt	nt	i	nt	nt
